Screening data from PubChem.
KCNQ1 pot – potentiators or activators of human KCNQ1 potassium channel. B-score at 10 µM. 0.35% of 310,000 active. CHO-K1 KCNQ1, thallium flux FluxOR fluorescence; stronger effect = higher value. P51787;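 active = fluorescence ratio B-score, a plate-corrected score, at least three library SD, with initial intensity B-score within 5 SD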
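System: CHO-K1 cells stably expressing KCNQ1 / Medium: assay buffer for compound exposure, DMSO matched across wells / Reagent: thallium- and potassium-containing depolarizing buffer / Compound: one concentration, matched DMSO / Incubation: 20 min compound pretreatment at room temperature / Measured by: kinetic FluxOR fluorescence, 10 s baseline plus 110 s post-stimulus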
hERG rescue – shields human hERG channel from block by proarrhythmic agents. AID 1511. 0.51% of 310,000 active. CHO-hERG, FluxOR thallium flux, dofetilide IC70 present. activation (rescue from dofetilide block), less the hit threshold, % at 10 µM;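 active = activation above the mean of controls blocked by dofetilide plus 5 SD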;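 note: thallium influx through hERG after potassium depolarization seen as dye fluorescence rise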
KCNK3 block – human KCNK3 channel inhibition, primary screen; O14649; CHO-KCNK3 thallium flux, FluxOR fluorescence; stronger effect = lower value; B-score at 10 µM; 0.84% of 340,000 active;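 active = B-score under library mean minus 4 SD, starting fluorescence ratio at most library mean plus 5 SD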;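 note: more negative B-score means stronger inhibition of thallium flux through KCNK3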
Target sequence (O14649 whole entry, looked up): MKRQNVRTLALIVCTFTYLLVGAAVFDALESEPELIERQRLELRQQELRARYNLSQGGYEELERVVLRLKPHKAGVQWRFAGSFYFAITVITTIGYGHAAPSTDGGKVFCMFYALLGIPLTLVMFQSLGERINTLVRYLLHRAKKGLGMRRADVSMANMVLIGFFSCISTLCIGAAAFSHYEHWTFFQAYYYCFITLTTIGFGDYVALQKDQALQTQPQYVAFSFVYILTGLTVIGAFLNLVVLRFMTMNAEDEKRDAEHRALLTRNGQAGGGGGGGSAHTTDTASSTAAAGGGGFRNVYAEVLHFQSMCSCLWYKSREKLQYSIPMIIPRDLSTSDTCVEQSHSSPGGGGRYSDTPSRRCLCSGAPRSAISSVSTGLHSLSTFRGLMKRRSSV
KCNK9 inh – blocks the human KCNK9 two-pore domain potassium channel. HEK293 KCNK9, FluxOR thallium flux fluorescence; stronger effect = lower value. B-score at 10 µM. 1.2% of 310,000 active. AID 488922;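 active = ratio B-score over 3 SD below the library mean, with starting fluorescence within 5 SD of its mean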;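 note: negative B-score means less thallium flux so channel inhibition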
KCNQ1 inh – blocks the human KCNQ1 potassium channel | P51787 | CHO-K1 KCNQ1, FluxOR thallium flux fluorescence; stronger effect = higher value | B-score at 10 µM | 1.3% of 310,000 active | AID 2642;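 active = compounds whose thallium flux B-score, printed positive for inhibition, exceeds three library SD while starting fluorescence stays within three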;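 note: channel opened by potassium depolarization with thallium stimulus after 20 min compound exposure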
Kir21 block – Kir2.1 (mouse) channel inhibition. P35561. HEK293-Kir2.1, FluxOR thallium flux fluorescence; stronger effect = lower value. B-score at 10 µM. 0.85% of 310,000 active;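 active = fluorescence ratio B-score at or below minus 3 SD of library scores, with starting-brightness B-score within 2 SD, cut at about -4.2 in these data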;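 note: channel flux triggered by added potassium and thallium sulfate stimulus; B-score of peak minus minimum fluorescence over baseline after thallium stimulus; more negative B-score means stronger Kir2.1 block with less thallium influx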
KCNK3 confirm – confirmation of human KCNK3 two-pore domain potassium channel inhibitors; shares compounds with KCNK3 block; CHO-KCNK3 thallium flux, FluxOR fluorescence; 0% buffer, 100% carvedilol maximal block; ratio percent of control, % at 10 µM; 99% of 2,400 active; AID 651638;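 active = ratio percent of control, averaged over triplicates, above buffer control mean plus 5 SD, cut at about 64% in these data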;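 note: ratio is the fluorescence rise from min to max over baseline after thallium stimulus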
KCNK3 uninduced – activity in cells without induced KCNK3 expression. AID 651747. thallium flux ratio (lower = more inhibition) at 10 µM. non-induced KCNK3 parental cells, FluxOR thallium flux; stronger effect = lower value. 40% of 2,400 active. shares compounds with KCNK3 block;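 active = thallium flux ratio, averaged over three wells, more than 5 SD below the buffer control mean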;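 note: host cells are CHO cells without KCNK3 induction; ratio is peak minus trough fluorescence over baseline then normalized to buffer controls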
* marks the source's active call; other numbers are inactive results; i = inactive; nt = no result shown. Rows were chosen to be rich in hits. Some 3.7% of all compounds tested hit in one or more screens of this group.

SMILES	KCNQ1 pot	hERG rescue	KCNK3 block	KCNK9 inh	KCNQ1 inh	Kir21 block	KCNK3 confirm	KCNK3 uninduced
CCOc1cc(NC(=O)C2CC2)c(OCC)cc1NC(=O)c1ccccc1OCC	i	-16	-8.7*	i	i	1.1	102*	i
O=C(c1ccccc1)c1nn(-c2cccc(Cl)c2)c2nc(-c3ccccc3)cc(=O)n12	i	-8	-21*	i	i	1.8	118*	0.15*
COc1ccc(OC)c(/C=C/C(=O)N2CCCc3ccccc32)c1	i	-10	-11*	i	i	0.01	113*	i
O=S(=O)(Nc1ccc(S(=O)(=O)N2CCOCC2)cc1)c1ccc(Br)cc1	i	-4	i	i	i	-0.72	nt	nt
Cn1c(CN2CCN(S(C)(=O)=O)CC2)nc2cc([N+](=O)[O-])ccc21	i	-5	i	i	i	0.94	nt	nt
c1ccc(CN2CCC(Nc3nc(-c4ccccc4)nc4ccccc34)CC2)cc1	i	-19	i	i	i	-0.31	nt	nt
Cc1ccc(-n2c(C)cc(/C=N/Nc3ccc([N+](=O)[O-])cn3)c2C)cc1	i	-3	-13*	i	i	-0.22	0	i
COc1ccccc1CN(C)C(=O)c1cc(-c2cccs2)nc2ccccc12	i	-14	-13*	i	i	-0.76	119*	0.14*
Cc1sc2nc(SCc3nnc(-c4cccs4)o3)n(C3CCCC3)c(=O)c2c1C	i	-9	-12*	i	8*	-0.09	79*	i
Cc1ccccc1N(C=O)c1ccccc1C	nt	nt	i	nt	nt	nt	nt	nt
Cc1ccc(CSc2nc3c(c(N(C)C)n2)CCCC3)cc1	i	-4	-8.9*	i	i	-0.49	139*	0.12*
Cc1ccc(C(C)C)c(OCC(O)CNC2CCCC2)c1 (stereo not drawn)	i	-9	i	i	i	-0.28	nt	nt
CC(C)(C)c1ccc(Cn2nnc3c(=O)[nH]c(C4CCN(C(=O)c5ccco5)CC4)nc32)cc1	i	-5	-8.9*	i	i	1.3	122*	0.15*
O=[N+]([O-])c1cc(C(F)(F)F)ccc1NCC1CCCO1 (stereo not drawn)	i	0	-9.7*	i	i	0.76	70*	i
O=C(CO/N=C/c1cccc([N+](=O)[O-])c1)Nc1ccc2ccccc2c1	i	3	-9.2*	i	i	-0.8	98*	i
CC1CC(C)CN(CC(O)COCc2ccccc2)C1 (stereo not drawn)	i	-2	i	i	i	-1.1	nt	nt
Cc1ccc(CNC(=O)Cn2c(=O)oc3ccccc32)o1	i	-4	-12*	i	i	1	77*	i
Clc1cccc(OCc2nnc(-c3ccccc3Br)o2)c1	i	-13	-11*	i	i	0.31	105*	i
O=C1CC(c2cccs2)Sc2nc3ccccc3n21 (stereo not drawn)	i	-4	i	i	i	-0.18	nt	nt
Cc1ccc(C(=O)N(Cc2nc(-c3ccc(C)cc3)no2)C(C)C)cc1	i	-6	i	i	i	-0.09	nt	nt
CC(=O)N1c2ccc(S(=O)(=O)NCC3CCC(C(=O)N4CCC(C)CC4)CC3)cc2CC1C (stereo not drawn)	i	-10	i	i	i	1.9	nt	nt
O=C(CSc1nc2ccccc2c(=O)n1-c1ccccc1)N/N=C/C=C/c1ccccc1[N+](=O)[O-]	i	-16	-9.1*	i	i	-0.25	100*	i
CC(C)OCCCNC(=O)c1ccc(NC(=O)C2CCCO2)cc1 (stereo not drawn)	i	-12	i	i	i	0.04	nt	nt
CN(C)/C=C1/Sc2ccccc2C1=O	i	-3	i	i	i	-0.18	nt	nt
